In brackets after ≈: the same amount, converted by molar mass.
Assays:
[1] = Aqueous solubility of the compound at pH 6.5 for 24 hrs by HPLC-MS/MS; assay type: physicochemical
[2] = Efflux ratio of apparent permeability across basolateral to apical side over apical to basolateral side in human Caco2 cells at 2 uM incubated for 2 hrs; details: Caco-2
[3] = system: A2780; assay: cells; assay type: functional, cell-based; details: Homo sapiens, A2780, 96 h
[4] = Clearance in Wistar-Han rat hepatocytes at 1 uM measured for 2 to 90 mins by LC-MS/MS; assay type: ADME, cell-based, Hepatocyte; details: time 2-90 min; for CLhep predicted at 1 µM: Wistar-Han
[5] = Apparent permeability of the compound across apical side to basolateral side in human CaCo-2 cells at 2 uM incubated for 2 hrs; assay type: ADME, cell-based
Procedure, shortened: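 Caco-2 monolayers with TEER of at least 400 Ω·cm². Compound (predissolved in DMSO) added apically or basolaterally at a final 2 μM and incubated 2 h at 37 °C, in triplicate. Both compartments were sampled before and after, MeOH-precipitated and analysed by LC–MS/MS. Papp = (Vr/P0)(1/S)(P2/t).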

[6] = Metabolic stability in Wistar-Han rat hepatocytes at 1 uM measured for 2 to 90 mins by LC-MS/MS; assay type: ADME, cell-based, Hepatocyte; details: time 2-90 min
[7] = Half life in Wistar-Han rat blood at 0.3 to 0.5 mg/kg, iv measured upto 24 hrs by HPLC with LC-MS/MS; assay type: ADME, organism-based; details: dose 0.3-0.5 mg/kg
[8] = system: MOLM-13; assay: Antitumor activity against human MOLM-13 cells xenografted in AML mouse model assessed as tumor volume by measuring T/C ratio at 15 mg/kg, iv qd; assay type: functional
Procedure, shortened: (§1)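 Nude mouse MOLM-13 AML xenograft. Compound dosed iv on the stated schedule, starting 5 days after tumor cell inoculation. Tumor volumes were followed. T/C ratio was taken from mean tumor volumes at the time point when the vehicle group was sacrificed, with significance tested against vehicle controls.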

[9] = Clearance in Wistar-Han rat Liver microsomes at 1 uM measured for 2 to 90 mins by LC-MS/MS; assay type: ADME, Microsome; details: time 2-90 min
[10] = Volume of distribution at steady state in Wistar-Han rat blood at 0.3 to 0.5 mg/kg, iv measured upto 24 hrs by HPLC with LC-MS/MS; assay type: ADME, organism-based; details: dose 0.3-0.5 mg/kg, read-out: Vdss
[11] = Aqueous solubility of the compound at pH 4 for 24 hrs by HPLC-MS/MS; assay type: physicochemical
[12] = Clearance in Wistar-Han rat blood at 0.3 to 0.5 mg/kg, iv measured upto 24 hrs by HPLC with LC-MS/MS; assay type: ADME, organism-based; details: dose 0.3-0.5 mg/kg
[13] = system: MOLM-13; assay: Antitumor activity against human MOLM-13 cells xenografted in AML mouse model assessed as tumor volume by measuring T/C ratio at 35 mg/kg, iv administered once in 3 days; assay type: functional; details: time 3 day; procedure, shortened: as §1
[14] = system: MOLM-13; assay: Antitumor activity against human MOLM-13 cells xenografted in AML mouse model assessed as tumor volume by measuring T/C ratio at 65 mg/kg, iv administered once in 5 days; assay type: functional; details: time 5 day; procedure, shortened: as §1

With COc1cc(F)ccc1-c1nc(Nc2cncc(CS(C)(=N)=O)c2)ncc1F (stereo unspecified) the solubility at 24 h [1] was 103 µg/mL (≈ 254 µM), the efflux ratio at 2 h, 2 µM [2] was over 10 and the IC50 [3] was 0.046 µM. For the same compound, the CLhep predicted at 1 µM [4] was 18.3 mL/min/kg and the Papp A→B at 2 h, 2 µM [5] was 2.3 ×10⁻⁶ cm/s.

Compound COc1cc(F)ccc1-c1nc(Nc2cc(F)cc(CS(C)(=N)=O)c2)ncc1F (stereo in doubt; 9) has a solubility at 24 h [1] of 24 µg/mL (≈ 56.8 µM) and a CLhep predicted at 1 µM [4] of 28.3 mL/min/kg.

COc1cc(F)ccc1-c1nc(Nc2cc(F)cc(CN)c2)ncc1F showed a solubility at 24 h [1] of 17 µg/mL (≈ 47.2 µM), an IC50 [3] of 0.692 µM and a CLhep predicted at 1 µM [4] of 50 mL/min/kg. The Stability [6] was “Unstable”.

For COc1cc(F)ccc1-c1nc(Nc2cc(F)cc(CS(=O)(CCCO)=NC#N)c2)ncc1F (stereo unspecified), the solubility at 24 h [1] was 0.5 µg/mL (≈ 1.02 µM), the IC50 [3] was 0.262 µM and the CLhep predicted at 1 µM [4] was 58.3 mL/min/kg.

Work on COc1cc(F)ccc1-c1nc(Nc2cc(F)cc(CS(C)(=N)=O)c2)ncc1F (stereo in doubt) yielded a half-life [7] of 1 h, a T/C [8] of 0.26 and a CLH [9] of 26.7 mL/min/kg. For the same compound, the CLH ([4]; 1 µM) was 31.7 mL/min/kg, the Vd [10] was 1.6 L/kg and the solubility at 24 h [11] was 30 µg/mL (≈ 71 µM). The clearance [12] was 21.7 mL/min/kg, the Papp A→B at 2 h, 2 µM [5] was 16.8 ×10⁻⁶ cm/s and the T/C [13] was 0.26. For the same compound, the T/C [14] was 0.34.

In the case of COc1cc(F)ccc1-c1nc(Nc2cc(F)c(F)c(CS(C)(=N)=O)c2)ncc1F (stereo unspecified), the CLhep predicted at 1 µM [4] is reported as 41.7 mL/min/kg and the Stability [6] is reported as “Stable”.

From ChEMBL document CHEMBL5036331 (J Med Chem, 2021)
